Test results from publication PMC11543989 (Communications Biology, 2024).
“Also recorded” adds a separate entry of the source.

Columns and labels:
HCoV-229E [1] = assay type: cell-based
SARS-CoV-2 replicon = assay: HeLa-integrated SARS-CoV-2 replicon activity, N-HiBiT luminescence; assay type: cell-based
Procedure, shortened: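 HeLa Flp-In T-REx replicon cells plated at 10% confluence, then induced 24 h later with 3 µg/mL doxycycline in regular FBS. After 16-24 h, a lytic detergent buffer with LgBiT and furimazine was added at a volume equal to the media to complement HiBiT-tagged nucleoprotein. Plates were shaken 10 min before reading luminescence. Replicon-free parental cells gave background; compound concentrations were compared with DMSO.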

SARS-CoV-2 [2] = assay type: cell-based
proximal lung organoids = assay: Organoid viability by LDH release; assay type: cell-based, human; conditions: days 3 and 4, cordycepin 30 µM
Procedure, shortened: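 Human proximal airway organoids derived from embryonic stem cells, expanded in matrigel in AES expansion medium, plated as one matrigel dome (~2000 organoids) per well. Test compounds (10 or 30 µM) or 0.5% DMSO were added on day 0, with three domes per condition. LDH release was read over 4 days; absorbance at 490 nm minus 680 nm background was converted to % cytotoxicity.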

HCoV-229E [3] = assay type: cell-based; remark: listed apart in the source
AMPK, mTOR, Akt [4] = assay type: cell-based, human; conditions: 30 µM, HeLa-replicon cells, doxycycline 24 hours
HCoV-229E [5] = assay: microbe, parasite or virus in culture; assay type: cell-based
AMPK, mTOR, Akt [6] = assay type: cell-based, human
HCoV-229E [7] = conditions: concentrations higher than 0.1 µM; cited from earlier work
HCoV-229E [8] = assay type: cell-based; remark: listed apart in the source
SARS-CoV-2 [9] = conditions: cited from earlier work

Nc1ncnc2c1ncn2[C@@H]1O[C@H](CO)C[C@H]1O [Cordycepin, cordycepin]
infectivity by TCID50, fold higher than that observed for BTZ-1 and ADEP-42 (HCoV-229E [1]): around 5 fold
inhibition of replicon activity (SARS-CoV-2 replicon; 3 µg/mL doxycycline, 24 hours): did not show inhibition of replicon activity
difference in SARS-CoV-2 viral RNA release compared to DMSO (SARS-CoV-2 [2]): 100 fold
cytotoxicity (LDH assay) (proximal lung organoids): below 20%
229E viral RNA release in media, time of incubation assay (HCoV-229E [3]): dramatically reduced viral RNA release in media even up to 72 hpi
229E viral RNA release, pre-treatment assay (HCoV-229E [3]): reduced viral RNA release; also recorded: strong inhibition
level of 229E viral RNA released, time of removal assay (HCoV-229E [3]): reduced the level of viral RNA released even after being removed
AMPK, mTOR or Akt phosphorylation (AMPK, mTOR, Akt [4]): No significant changes
total Akt levels (AMPK, mTOR, Akt [4]): did decrease
total mTOR protein levels (AMPK, mTOR, Akt [4]): not affected
IC50 (HCoV-229E [5]; Human coronavirus 229E, Huh-7, read-out: IC50, 229E viral replication (Fig. 6B)): 2100 nM
reduction of SARS-CoV-2 RNA release (SARS-CoV-2 SB2 strain): 99%
SI = CC50/IC50 (SARS-CoV-2 SB2 strain; SARS-CoV-2): more than 20
phosphorylation level of AMPK (AMPK, mTOR, Akt [6]): increased
protein level of AMPK (AMPK, mTOR, Akt [6]): remained constant
total levels of mTOR and Akt compared to DMSO (AMPK, mTOR, Akt [6]): large decrease

CN(C)C(=N)N=C(N)N [Metformin, metformin]
229E replication, various concentrations (HCoV-229E [5]): inhibited 229E replication in a dose-dependent manner

CCC(CC)COC(=O)[C@H](C)N[P@](=O)(OC[C@H]1O[C@@](C#N)(c2ccc3c(N)ncnn23)[C@H](O)[C@@H]1O)Oc1ccccc1 [Remdesivir, remdesivir]
IC50 (SARS-CoV-2 replicon; read-out: IC50, inhibition of replicon activity, 3 µg/mL doxycycline, 24 hours): 400 nM
inhibition of 229E (HCoV-229E [7]): ~100%
229E viral RNA release, pre-treatment assay (HCoV-229E [3]): little to no inhibition

Nc1ncnc2c1ncn2[C@@H]1O[C@H](COP(=O)(O)OP(=O)(O)OP(=O)(O)O)C[C@H]1O [cordycepin-TP]
229E S protein expression (IF) (HCoV-229E [8]): did not impact S protein expression
229E viral RNA release (HCoV-229E [5]; 10 µM, same concentration as cordycepin, […]): only weakly inhibited viral RNA release

COc1ccc2c(c1)[nH]c1c(C)nccc12 [harmine]
IC50 (SARS-CoV-2 [9]): 7.5 µM
